Results pooled from the literature.
Compare with care: the assays were run in different laboratories. pEC50, pIC50: −log10 of the molar value.
SLC22A2: Solute carrier family 22 member 2 (SLC22A2, Homo sapiens, UniProt O15244)

For `O=C(O)CSc1nnc(Br)n1-c1ccc(C2CC2)c2ccccc12`, the inhibition was 26% (SLC22A2; transporter uptake, inhibitor; MDCK-II; 100 µM, 5 min).
The pIC50 of `COc1ccc(-c2ocnc2C(=O)NCCCn2cncn2)cc1Cl` is reported as 3.93 (THLE; cell growth or viability).
For `CC(C)(O)c1ccccc1-c1ccc2[nH]c(/C=C/c3ccc(C(F)(F)F)cc3)nc2c1`, the half-life was 53.4 h (male human, plasma; oral, 60 mg, single dose, fasted, healthy volunteers).
For `CC(C)n1cc(C#N)c2cc(-n3cc(C(=O)O)cn3)ccc21`, the half-life was 13.1 h (human, plasma; oral, 400 mg, single dose, fasted, healthy volunteers).
`C=C[C@H]1C[N@@]2CC[C@H]1C[C@@H]2[C@@H](O)c1ccnc2ccc(OC)cc12` has an inhibition of 78% (SLC22A2; transporter uptake, inhibitor; MDCK-II; 100 µM, 5 min).
`CC[C@H](C)[C@H](NC(=O)[C@H](CCC(=O)O)NC(=O)[C@H](CO)NC(=O)[C@@H](NC(=O)[C@@H](N)CO)C(C)C)C(=O)N[C@@H](CCC(N)=O)C(=O)N[C@@H](CC(C)C)C(=O)N[C@@H](CCSC)C(=O)N[C@@H](Cc1cnc[nH]1)C(=O)N[C@@H](CC(N)=O)C(=O)N[C@@H](CC(C)C)C(=O)NCC(=O)N[C@@H](CCCCN)C(=O)N[C@@H](Cc1cnc[nH]1)C(=O)N[C@@H](CC(C)C)C(=O)N[C@@H](CC(N)=O)C(=O)N[C@@H](CO)C(=O)N[C@@H](CCSC)C(=O)N[C@@H](CCC(=O)O)C(=O)N[C@@H](CCCN=C(N)N)C(=O)N[C@H](C(=O)N[C@@H](CCC(=O)O)C(=O)N[C@@H](Cc1c[nH]c2ccccc12)C(=O)N[C@@H](CC(C)C)C(=O)N[C@@H](CCCN=C(N)N)C(=O)N[C@@H](CCCCN)C(=O)N[C@@H](CCCCN)C(=O)N[C@@H](CC(C)C)C(=O)N[C@@H](CCC(N)=O)C(=O)N[C@@H](CC(=O)O)C(=O)N[C@H](C(=O)N[C@@H](Cc1cnc[nH]1)C(=O)N[C@@H](CC(N)=O)C(=O)N[C@@H](Cc1ccccc1)C(=O)O)C(C)C)C(C)C` has a compound remaining of 100% (chemical stability, HPLC; aqueous buffer; 0.5 mg/mL, 2 min, pH 6.5).
With `COC(=O)c1csc(C(=O)c2c[nH]c3ccccc23)n1` the pEC50 was 8.34 (Aryl hydrocarbon receptor (AHR, Homo sapiens, UniProt P35869); reporter gene, agonist, luciferase).
`CON=C(N)c1ccc(-c2ccc(-c3ccc(C(N)=NOC)cc3)o2)cc1` gave a Km of 0.3 µM (Cytochrome P450 1B1 (CYP1B1, Homo sapiens, UniProt Q16678); enzyme activity, substrate).
`COc1ccc(S(=O)(=O)ON=C2C=C(C)C(=O)C(C)=C2)cc1` has a CC50 of 2.57 µM (MDA-MB-468; cell growth or viability).
